ChEMBL document CHEMBL3864154, “Discovery and preliminary structure-activity relationship of 1H-indazoles with promising indoleamine-2,3-dioxygenase 1 (IDO1) inhibition properties” (Bioorg Med Chem, 2016)

Tests used:
[1] = target: T1, Indoleamine 2,3-dioxygenase 1 (Homo sapiens, UniProt P14902); experiment: Inhibition of recombinant human N-terminus IDO1 expressed in Escherichia coli assessed as N-formylkynurenine formation at 10 uM using L-tryptophan as substrate measured after 180 mins by UV absorbance based assay
Method in brief: (§1)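 Human N-terminal IDO1 expressed in E. coli, Ni affinity-purified; 40 nmol/L enzyme with 900 μmol/L tryptophan plus coupled reaction components in IDO1 assay buffer, 0.5% DMSO final, room temperature, 180 min. N-formylkynurenine read by UV absorbance at 321 nm. Blank lacks enzyme; positive control lacks inhibitor.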
Target sequence in this assay (P14902 whole entry, looked up): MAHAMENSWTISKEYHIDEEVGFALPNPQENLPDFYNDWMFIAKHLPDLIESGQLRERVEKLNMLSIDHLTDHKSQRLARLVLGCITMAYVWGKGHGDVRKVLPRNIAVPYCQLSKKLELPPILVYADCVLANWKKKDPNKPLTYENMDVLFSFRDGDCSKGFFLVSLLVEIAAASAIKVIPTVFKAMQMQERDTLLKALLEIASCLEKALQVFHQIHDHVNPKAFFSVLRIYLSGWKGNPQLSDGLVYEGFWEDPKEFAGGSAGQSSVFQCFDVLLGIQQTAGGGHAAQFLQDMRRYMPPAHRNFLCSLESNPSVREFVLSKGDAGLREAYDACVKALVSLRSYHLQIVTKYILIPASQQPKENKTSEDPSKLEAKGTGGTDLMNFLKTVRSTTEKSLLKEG

[2] = target: T1, Indoleamine 2,3-dioxygenase 1; experiment: Inhibition of recombinant human N-terminus IDO1 expressed in Escherichia coli assessed as N-formylkynurenine formation at 100 uM using L-tryptophan as substrate measured after 180 mins by UV absorbance based assay; method in brief: as §1
Target sequence in this assay (P14902 whole entry, looked up): as above

[3] = target: T1, Indoleamine 2,3-dioxygenase 1; experiment: Inhibition of recombinant human N-terminus IDO1 expressed in Escherichia coli assessed as N-formylkynurenine formation at 1 uM using L-tryptophan as substrate measured after 180 mins by UV absorbance based assay
Target sequence in this assay (P14902 whole entry, looked up): as above

[4] = target: T1, Indoleamine 2,3-dioxygenase 1; experiment: Inhibition of recombinant human N-terminus IDO1 expressed in Escherichia coli assessed as N-formylkynurenine formation using L-tryptophan as substrate measured after 180 mins by UV absorbance based assay
Method in brief: (§2)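 E. coli-expressed, Ni affinity-purified human N-terminal IDO1 at 40 nmol/L with 900 μmol/L tryptophan, coupled reaction components, 0.5% DMSO final, room temperature, 180 min; N-formylkynurenine read at 321 nm. Duplicates per concentration; % activity relative to no-inhibitor control, fitted by sigmoidal dose-response nonlinear regression; IC50 at half-maximal activity.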
Target sequence in this assay (P14902 whole entry): as the sequence (P14902 whole entry, looked up) above

[5] = target: T1, Indoleamine 2,3-dioxygenase 1; experiment: Inhibition of recombinant human N-terminus IDO1 expressed in Escherichia coli assessed as residual activity at -8.8 log[compound]/M using L-tryptophan as substrate measured after 180 mins by UV absorbance based assay relative to control; method in brief: as §2
Target sequence in this assay (P14902 whole entry, looked up): as above

[6] = target: T1, Indoleamine 2,3-dioxygenase 1; experiment: Inhibition of recombinant human N-terminus IDO1 expressed in Escherichia coli assessed as residual activity at -8.3 log[compound]/M using L-tryptophan as substrate measured after 180 mins by UV absorbance based assay relative to control; method in brief: as §2
Target sequence in this assay (P14902 whole entry, looked up): as above

[7] = target: T1, Indoleamine 2,3-dioxygenase 1; experiment: Inhibition of recombinant human N-terminus IDO1 expressed in Escherichia coli assessed as residual activity at -7.8 log[compound]/M using L-tryptophan as substrate measured after 180 mins by UV absorbance based assay relative to control; method in brief: as §2
Target sequence in this assay (P14902 whole entry, looked up): as above

[8] = target: T1, Indoleamine 2,3-dioxygenase 1; experiment: Inhibition of recombinant human N-terminus IDO1 expressed in Escherichia coli assessed as residual activity at -7.3 log[compound]/M using L-tryptophan as substrate measured after 180 mins by UV absorbance based assay relative to control; method in brief: as §2
[9] = target: T1, Indoleamine 2,3-dioxygenase 1; experiment: Inhibition of recombinant human N-terminus IDO1 expressed in Escherichia coli assessed as residual activity at -6.9 log[compound]/M using L-tryptophan as substrate measured after 180 mins by UV absorbance based assay relative to control; method in brief: as §2
[10] = target: T1, Indoleamine 2,3-dioxygenase 1; experiment: Inhibition of recombinant human N-terminus IDO1 expressed in Escherichia coli assessed as residual activity at -6.4 log[compound]/M using L-tryptophan as substrate measured after 180 mins by UV absorbance based assay relative to control; method in brief: as §2
[11] = target: T1, Indoleamine 2,3-dioxygenase 1; experiment: Inhibition of recombinant human N-terminus IDO1 expressed in Escherichia coli assessed as residual activity at -5.9 log[compound]/M using L-tryptophan as substrate measured after 180 mins by UV absorbance based assay relative to control; method in brief: as §2
[12] = target: T1, Indoleamine 2,3-dioxygenase 1; experiment: Inhibition of recombinant human N-terminus IDO1 expressed in Escherichia coli assessed as residual activity at -5.4 log[compound]/M using L-tryptophan as substrate measured after 180 mins by UV absorbance based assay relative to control; method in brief: as §2
[13] = target: T1, Indoleamine 2,3-dioxygenase 1; experiment: Inhibition of recombinant human N-terminus IDO1 expressed in Escherichia coli assessed as residual activity at -5 log[compound]/M using L-tryptophan as substrate measured after 180 mins by UV absorbance based assay relative to control; method in brief: as §2
[14] = target: T1, Indoleamine 2,3-dioxygenase 1; experiment: Inhibition of recombinant human N-terminus IDO1 expressed in Escherichia coli assessed as residual activity at -4.5 log[compound]/M using L-tryptophan as substrate measured after 180 mins by UV absorbance based assay relative to control; method in brief: as §2

SMILES | inhibition [1] [%] | inhibition [2] [%] | inhibition [3] [%] | further results
Clc1ccc(CNc2cc(Br)cc3[nH]ncc23)cc1 | 42 | 100 | – | –
O=C(CNc1cc(Br)cc2[nH]ncc12)NC1CCOCC1 | 8 | 34 | 4 | –
O=C(O)c1ccc(CNc2cc(Br)cc3[nH]ncc23)cc1 | 49 to 58 | 91 to 94 | 19 | –
O=C(CNc1cc(Br)cc2[nH]ncc12)Nc1ccc(C(=O)O)cc1 | 12 | 37 | 3 | –
O=C(O)c1ccc(COc2cc(Br)cc3[nH]ncc23)cc1 | 18 | 69 | – | –
O=C(O)c1cc(CNc2cc(Br)cc3[nH]ncc23)ccc1O | 38 | 88 | – | –
Oc1ccc(CNc2cc(Br)cc3[nH]ncc23)cc1 | 70 | 100 | – | IC50 [4]: 5.3 µM; Activity [5]: 92%; Activity [6]: 91%; Activity [7]: 91%; Activity [8]: 88%; Activity [9]: 87%; Activity [10]: 82%; Activity [11]: 71%; Activity [12]: 51%; Activity [13]: 26%; Activity [14]: 9%
Cc1nc(NCc2cccc(C(=O)O)c2)c2cn[nH]c2n1 | 5 | 32 | 3 | –
Cc1nc(NCc2ccc(C(=O)O)cc2)c2cn[nH]c2n1 | 5 | 37 | 3 | –
O=C(O)c1cccc(CNc2ncnc3[nH]ncc23)c1 | 2 | 7 | 2 | –
O=C(O)c1ccc(CNc2cccc3[nH]ncc23)cc1 | 1 | 24 | – | –
NS(=O)(=O)NCCNc1nonc1/C(=N/O)Nc1ccc(F)c(Br)c1 | 100 | – | – | –
O=C(O)c1ccc(C(O)CNc2cc(Br)cc3[nH]ncc23)cc1 (centres undefined) | 31 | 73 | – | –
Brc1cc(NCc2ccccc2)c2cn[nH]c2c1 | 37 | 100 | – | –
O=C(O)Cc1ccc(CNc2cc(Br)cc3[nH]ncc23)cc1 | 27 | 79 | – | –
O=C(O)c1cccc(COc2cc(Br)cc3[nH]ncc23)c1 | 7 | 40 | – | –
O=C(O)c1cccc(CNc2cc(Br)cc3[nH]ncc23)c1 | 21 | 74 | – | –
O=C(O)c1ccc(C(CO)Nc2cc(Br)cc3[nH]ncc23)cc1 (centres undefined) | 19 | 68 | – | –
Oc1ccccc1CNc1cc(Br)cc2[nH]ncc12 | 41 | 100 | – | –
O=C(O)c1ccc(CNc2ncnc3[nH]ncc23)cc1 | 3 | 9 | 3 | –
Cc1ccc(CNc2cc(Br)cc3[nH]ncc23)cc1 | 20 | 84 | – | –
